Source: ChEMBL document CHEMBL1131295, “Design of peptidomimetics that inhibit the association of phosphatidylinositol 3-kinase with platelet-derived growth factor-beta receptor and possess cellular activity” (J Med Chem, 1998)
Where a SMILES comes first, the peptide text is derived from it. [ ]: non-standard residue; d: D form. F2Pmp = N[C@@H](Cc1ccc(C(F)(F)P(=O)(O)O)cc1)C(=O)O; Pmp = N[C@@H](Cc1ccc(CP(=O)(O)O)cc1)C(=O)O; pY = N[C@@H](Cc1ccc(OP(=O)(O)O)cc1)C(=O)O; Nle = CCCC[C@H](N)C(=O)O

Biological target: Tyrosine-protein kinase ABL1 (Homo sapiens) (UniProt P00519)
Sequence (P00519 whole entry, the tested form may be a part): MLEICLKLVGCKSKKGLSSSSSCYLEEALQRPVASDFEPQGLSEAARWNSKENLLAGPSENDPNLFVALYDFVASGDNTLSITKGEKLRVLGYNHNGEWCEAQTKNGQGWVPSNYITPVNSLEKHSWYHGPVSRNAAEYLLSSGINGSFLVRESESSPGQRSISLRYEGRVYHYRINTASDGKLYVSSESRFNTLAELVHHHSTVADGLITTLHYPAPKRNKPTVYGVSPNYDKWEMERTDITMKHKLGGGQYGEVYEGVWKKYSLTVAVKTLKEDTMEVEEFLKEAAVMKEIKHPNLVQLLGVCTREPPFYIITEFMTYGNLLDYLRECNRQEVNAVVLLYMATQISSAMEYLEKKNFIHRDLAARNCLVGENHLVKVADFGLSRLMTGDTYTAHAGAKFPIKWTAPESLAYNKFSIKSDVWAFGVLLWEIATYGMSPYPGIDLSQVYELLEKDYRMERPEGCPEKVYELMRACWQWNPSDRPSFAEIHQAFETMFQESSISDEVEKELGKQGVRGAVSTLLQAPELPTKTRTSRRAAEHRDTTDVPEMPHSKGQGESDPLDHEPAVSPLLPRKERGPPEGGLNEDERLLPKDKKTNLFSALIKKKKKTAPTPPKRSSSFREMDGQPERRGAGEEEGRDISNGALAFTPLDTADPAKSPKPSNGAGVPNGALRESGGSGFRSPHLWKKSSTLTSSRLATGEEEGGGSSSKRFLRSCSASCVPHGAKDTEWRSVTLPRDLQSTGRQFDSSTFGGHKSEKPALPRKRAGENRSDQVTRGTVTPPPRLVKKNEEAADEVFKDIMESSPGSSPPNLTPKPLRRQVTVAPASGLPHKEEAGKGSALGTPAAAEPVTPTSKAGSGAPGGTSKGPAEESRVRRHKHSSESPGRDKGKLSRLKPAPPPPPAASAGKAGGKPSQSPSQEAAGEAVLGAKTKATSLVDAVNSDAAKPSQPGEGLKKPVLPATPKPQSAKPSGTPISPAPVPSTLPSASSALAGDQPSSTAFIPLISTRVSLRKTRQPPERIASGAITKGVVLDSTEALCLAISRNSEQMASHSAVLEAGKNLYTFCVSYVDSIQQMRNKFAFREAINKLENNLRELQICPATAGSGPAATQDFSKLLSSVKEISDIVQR
Experiment: Affinity for SH2 domain of abl expressed in Sf9 insect cells
Settings: concentration not given here
In the case of `CSCC[C@H](NC(=O)[C@@H]1CCCN1C(=O)[C@@H](NC(=O)[C@@H](N)Cc1ccc(OP(=O)(O)O)cc1)C(C)C)C(=O)N[C@@H](CC(C)C)C(=O)O` (H-[pY]VPML-OH), the inhibition is reported as 60%.

System: not listed separately
Experiment: Binding affinity against p85 C-terminal SH2 domain to platelet-derived growth factor receptor beta using [35S]GST as radioligand
Settings: not given
Method in brief: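 Recombinant [35S]-labelled GST-p85 C-terminal SH2 fusion (E. coli, IPTG 1 mM, trans-35S label) binding to bead-bound Sf9-expressed PDGF-β receptor tyrosine kinase domain, prephosphorylated with 1 mM ATP, 10 mM MnCl2, 5 mM MgCl2.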
Compound `CC(=O)N[C@@H](Cc1ccc(OP(=O)(O)O)cc1)C(=O)N[C@H](C(=O)N[C@@H](C)C(=O)NCCc1ccccc1)C(C)C` has an IC50 greater than 100000 nM. In the case of `CC(=O)N[C@@H](Cc1ccc(OP(=O)(O)O)cc1)C(=O)N[C@H](C(=O)N[C@H](C)C(=O)NCCC1CCCCC1)C(C)C`, the IC50 is reported as 19000 nM. `CSCC[C@H](NC(=O)[C@@H]1CCCN1C(=O)[C@@H](NC(=O)[C@H](Cc1ccc(OP(=O)(O)O)cc1)NC(C)=O)C(C)C)C(N)=O` (Ac-[pY]VPM-NH2) showed an IC50 of 264 nM. `CSCC[C@H](NC(=O)[C@H](CC(=O)O)NC(=O)[C@H](CCSC)NC(=O)[C@@H](N)Cc1ccc(OP(=O)(O)O)cc1)C(=O)N[C@@H](CO)C(=O)O` (H-[pY]MDMS-OH) showed an IC50 of 520 nM. With `CCCCCN(CCCCC)C(=O)[C@H](C)NC(=O)[C@@H](NC(=O)[C@H](Cc1ccc(OP(=O)(O)O)cc1)NC(C)=O)C(C)C` the IC50 was 3320 nM. Compound `CCCCN(CCCC)C(=O)[C@@H](C)NC(=O)[C@@H](NC(=O)[C@H](Cc1ccc(OP(=O)(O)O)cc1)NC(C)=O)C(C)C` has an IC50 of 478 nM. For `CSCC[C@H](NC(=O)[C@@H]1CCCN1C(=O)[C@@H](NC(=O)[C@@H](N)Cc1ccc(C(F)(F)P(=O)(O)O)cc1)C(C)C)C(=O)N[C@@H](CC(C)C)C(=O)O` (H-[F2Pmp]VPML-OH), the IC50 was 945 nM. Work on `CSCC[C@H](NC(=O)[C@@H]1CCCN1C(=O)[C@@H](NC(=O)[C@H](Cc1ccc(OP(=O)(O)O)cc1)NC(C)=O)C(C)C)C(=O)N[C@@H](CC(C)C)C(=O)O` (Ac-[pY]VPML-OH) yielded an IC50 of 180 nM. With `CSCC[C@H](NC(=O)[C@@H]1CCCN1C(=O)[C@@H](NC(=O)[C@H](Cc1ccc(C(F)(F)P(=O)(O)O)cc1)NC(C)=O)C(C)C)C(N)=O` (Ac-[F2Pmp]VPM-NH2) the IC50 was 1450 nM. `CCCCCNC(=O)C(C)NC(=O)[C@@H](NC(=O)[C@H](Cc1ccc(OP(=O)(O)O)cc1)NC(C)=O)C(C)C` (single isomer, unassigned) showed an IC50 of 4560 nM. Work on `CCCCCNC(=O)[C@H](C)NC(=O)[C@@H](NC(=O)[C@H](Cc1ccc(OP(=O)(O)O)cc1)NC(C)=O)C(C)C` yielded an IC50 of 16100 nM. Compound `CCCCCCN(CCCCCC)C(=O)[C@H](C)NC(=O)[C@@H](NC(=O)[C@H](Cc1ccc(OP(=O)(O)O)cc1)NC(C)=O)C(C)C` has an IC50 of 2500 nM. With `CCCCN(CCCC)C(=O)[C@H](C)NC(=O)[C@@H](NC(=O)[C@H](Cc1ccc(OP(=O)(O)O)cc1)NC(C)=O)C(C)C` the IC50 was 5700 nM. Work on `CSCC[C@H](NC(=O)[C@@H]1CCCN1C(=O)[C@@H](NC(=O)[C@@H](N)Cc1ccc(OP(=O)(O)O)cc1)C(C)C)C(=O)N[C@@H](CC(C)C)C(N)=O` (H-[pY]VPML-NH2) yielded an IC50 of 400 nM. In the case of `CCCCCN(CCCCC)C(=O)[C@@H](C)NC(=O)[C@@H](NC(=O)[C@H](Cc1ccc(OP(=O)(O)O)cc1)NC(C)=O)C(C)C`, the IC50 is reported as 220 nM. Work on `CSCC[C@H](NC(=O)[C@@H]1CCCN1C(=O)[C@@H](NC(=O)[C@@H](N)Cc1ccc(OP(=O)(O)O)cc1)C(C)C)C(=O)N[C@@H](CC(C)C)C(=O)O` (H-[pY]VPML-OH) yielded an IC50 of 445 nM. `CCCCCCN(CCCCCC)C(=O)[C@@H](C)NC(=O)[C@@H](NC(=O)[C@H](Cc1ccc(OP(=O)(O)O)cc1)NC(C)=O)C(C)C` showed an IC50 of 76 nM. With `CC(=O)N[C@@H](Cc1ccc(OP(=O)(O)O)cc1)C(=O)N[C@H](C(=O)N[C@H](C)C(=O)NCCc1ccccc1)C(C)C` the IC50 was 37600 nM. `CSCC[C@H](NC(=O)[C@@H]1CCCN1C(=O)[C@@H](NC(=O)[C@@H](N)Cc1ccc(CP(=O)(O)O)cc1)C(C)C)C(=O)N[C@@H](CC(C)C)C(=O)O` (H-[Pmp]VPML-OH) gave an IC50 of 8700 nM. Work on `CCCCN(CC(N)=O)C(=O)[C@@H](C)NC(=O)[C@@H](NC(=O)[C@H](Cc1ccc(OP(=O)(O)O)cc1)NC(C)=O)C(C)C` yielded an IC50 of 2500 nM. `CC(=O)N[C@@H](Cc1ccc(OP(=O)(O)O)cc1)C(=O)N[C@H](C(=O)N[C@@H](C)C(=O)NCCC1CCCCC1)C(C)C` showed an IC50 greater than 100000 nM. With `CCCC[C@H](NC(=O)[C@@H]1CCCN1C(=O)[C@@H](NC(=O)[C@@H](N)Cc1ccc(OP(=O)(O)O)cc1)C(C)C)C(=O)N[C@@H](CC(C)C)C(=O)O` (H-[pY]VP[Nle]L-OH) the IC50 was 1360 nM. With `CSCC[C@H](NC(=O)[C@@H]1CCCN1C(=O)[C@@H](NC(=O)[C@@H](N)Cc1ccc(OP(=O)(O)O)cc1)C(C)C)C(N)=O` (H-[pY]VPM-NH2) the IC50 was 485 nM. Work on `CCCCCN(CCCCC)C(=O)[C@H](C)NC(=O)[C@@H](NC(=O)[C@H](Cc1ccc(C(F)(F)P(=O)(O)O)cc1)NC(C)=O)C(C)C` yielded an IC50 of 372 nM. `CSCC[C@H](NC(=O)[C@@H]1CCCN1C(=O)[C@@H](NC(=O)[C@@H](N)Cc1ccc(OP(=O)(O)O)cc1)C(C)C)C(=O)O` (H-[pY]VPM-OH) showed an IC50 of 6850 nM. In the case of `CSCC[C@H](NC(=O)[C@@H]1CCCN1C(=O)[C@@H](NC(=O)[C@H](Cc1ccc(OP(=O)(O)O)cc1)NC(C)=O)C(C)C)C(=O)N[C@@H](CC(C)C)C(N)=O` (Ac-[pY]VPML-NH2), the IC50 is reported as 160 nM. In the case of `CCCCCCCCN(CCCCCCCC)C(=O)[C@H](C)NC(=O)[C@@H](NC(=O)[C@H](Cc1ccc(OP(=O)(O)O)cc1)NC(C)=O)C(C)C`, the IC50 is reported as 3470 nM. Work on `CCCCCCN(CCCCCC)C(=O)[C@H](C)NC(=O)[C@@H](NC(=O)[C@H](Cc1ccc(C(F)(F)P(=O)(O)O)cc1)NC(C)=O)C(C)C` yielded an IC50 of 446 nM.

Biological target: Proto-oncogene tyrosine-protein kinase Src (Homo sapiens, UniProt P12931)
Sequence (P12931 2-536 limits assumed): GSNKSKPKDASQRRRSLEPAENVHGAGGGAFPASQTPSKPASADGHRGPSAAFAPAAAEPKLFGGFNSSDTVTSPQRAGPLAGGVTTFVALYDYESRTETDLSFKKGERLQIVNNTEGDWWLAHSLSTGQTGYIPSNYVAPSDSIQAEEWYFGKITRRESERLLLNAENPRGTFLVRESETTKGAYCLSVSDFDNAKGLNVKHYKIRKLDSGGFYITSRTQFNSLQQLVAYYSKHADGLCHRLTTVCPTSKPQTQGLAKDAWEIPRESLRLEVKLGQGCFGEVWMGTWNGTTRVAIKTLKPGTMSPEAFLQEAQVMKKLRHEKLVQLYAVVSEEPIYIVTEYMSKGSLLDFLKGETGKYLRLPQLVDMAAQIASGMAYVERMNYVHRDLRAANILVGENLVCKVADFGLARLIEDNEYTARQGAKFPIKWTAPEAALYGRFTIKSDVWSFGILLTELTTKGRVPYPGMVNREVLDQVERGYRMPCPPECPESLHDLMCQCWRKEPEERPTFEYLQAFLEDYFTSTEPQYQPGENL
Experiment: Affinity for SH2 domain of src in Sf9 insect cells
Settings: not given
Work on `CSCC[C@H](NC(=O)[C@@H]1CCCN1C(=O)[C@@H](NC(=O)[C@H](Cc1ccc(OP(=O)(O)O)cc1)NC(C)=O)C(C)C)C(=O)N[C@@H](CC(C)C)C(=O)O` (Ac-[pY]VPML-OH) yielded an IC50 of 5900 nM. For `CSCC[C@H](NC(=O)[C@@H]1CCCN1C(=O)[C@@H](NC(=O)[C@@H](N)Cc1ccc(OP(=O)(O)O)cc1)C(C)C)C(=O)N[C@@H](CC(C)C)C(=O)O` (H-[pY]VPML-OH), the IC50 was 12700 nM. For `CCCC[C@H](NC(=O)[C@@H]1CCCN1C(=O)[C@@H](NC(=O)[C@@H](N)Cc1ccc(OP(=O)(O)O)cc1)C(C)C)C(=O)N[C@@H](CC(C)C)C(=O)O` (H-[pY]VP[Nle]L-OH), the IC50 was greater than 10000 nM.
